Legend:
[1] = species: Homo sapiens; test: Selectivity index, ratio of EC50 for human muscarinic acetylcholine receptor subtype 1 to EC50 for human muscarinic acetylcholine receptor subtype 5
[2] = Fraction unbound in rat brain at 5 uM incubated for 4 hrs at 37 degC by equilibrium dialysis based LC/MS/MS analysis; type: ADME, tissue-based
In short: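 Fraction unbound measured in rat and human plasma and in rat brain homogenate.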

[3] = target: T1, Muscarinic acetylcholine receptor M1 (Homo sapiens) (UniProt P11229); test: Activity at human muscarinic acetylcholine receptor subtype 1 expressed in CHO cells by calcium mobilization assay relative to acetylcholine; type: functional, cell-based
T1 sequence (whole entry): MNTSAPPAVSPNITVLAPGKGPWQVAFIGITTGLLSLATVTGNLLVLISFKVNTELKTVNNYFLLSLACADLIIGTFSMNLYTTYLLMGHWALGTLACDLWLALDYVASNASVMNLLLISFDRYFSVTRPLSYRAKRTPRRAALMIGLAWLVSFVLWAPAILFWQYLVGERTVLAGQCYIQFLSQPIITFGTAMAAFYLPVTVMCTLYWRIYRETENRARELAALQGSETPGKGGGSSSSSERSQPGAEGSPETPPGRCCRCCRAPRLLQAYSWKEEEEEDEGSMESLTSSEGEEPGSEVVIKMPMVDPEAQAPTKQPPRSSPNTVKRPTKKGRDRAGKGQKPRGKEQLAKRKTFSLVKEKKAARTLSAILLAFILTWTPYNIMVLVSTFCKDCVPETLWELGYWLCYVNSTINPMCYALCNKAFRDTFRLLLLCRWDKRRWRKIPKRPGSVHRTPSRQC
In short: (§1)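 Muscarinic subtype selectivity by fluorescence calcium mobilization in highly expressing CHO lines with similar receptor levels; Gi/o-coupled M2 and M4 cells co-transfected with chimeric Gqi5 to couple to Ca2+ mobilization. Read-outs are PAM EC50 and ACh max response. Mean ± SEM of at least three independent determinations.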

[4] = target: T2, Muscarinic acetylcholine receptor M5 (Homo sapiens) (UniProt P08912); test: Positive allosteric modulator activity at human muscarinic acetylcholine receptor subtype 5 expressed in CHO cells by calcium mobilization assay relative to acetylcholine; type: functional, cell-based
T2 sequence (whole entry): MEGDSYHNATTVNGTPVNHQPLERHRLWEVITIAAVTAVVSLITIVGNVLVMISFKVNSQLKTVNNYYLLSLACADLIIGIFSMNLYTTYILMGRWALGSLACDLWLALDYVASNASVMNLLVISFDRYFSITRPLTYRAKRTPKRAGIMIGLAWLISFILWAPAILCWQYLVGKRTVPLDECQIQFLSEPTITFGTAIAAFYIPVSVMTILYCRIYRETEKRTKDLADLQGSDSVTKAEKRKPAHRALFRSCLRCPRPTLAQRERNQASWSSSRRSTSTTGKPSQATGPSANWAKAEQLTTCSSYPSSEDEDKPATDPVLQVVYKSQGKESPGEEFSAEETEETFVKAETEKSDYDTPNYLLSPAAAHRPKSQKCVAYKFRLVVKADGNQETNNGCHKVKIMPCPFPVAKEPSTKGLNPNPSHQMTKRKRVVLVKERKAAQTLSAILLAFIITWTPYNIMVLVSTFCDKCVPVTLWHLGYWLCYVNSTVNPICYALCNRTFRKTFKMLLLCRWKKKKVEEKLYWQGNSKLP

[5] = target: Cannabinoid receptor 1 (Homo sapiens) (UniProt P21554); test: Displacement of radioligand from human CB1 receptor at 10 uM
In short: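 Pan Labs lead profiling radioligand binding battery of 68 GPCRs, ion channels and transporters, with test compound present at 10 μM.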

[6] = target: Muscarinic acetylcholine receptor M3 (Homo sapiens, UniProt P20309); test: Activity at human muscarinic acetylcholine receptor subtype 3 expressed in CHO cells by calcium mobilization assay acetylcholine; type: functional, cell-based; in short: as §1
[7] = target: T3, Muscarinic acetylcholine receptor M5 (Rattus norvegicus, UniProt P08911); test: Activity at rat muscarinic acetylcholine receptor subtype 5 expressed in CHO cells by calcium mobilization assay; type: functional, cell-based; in short: as §1
T3 sequence (P08911 whole entry): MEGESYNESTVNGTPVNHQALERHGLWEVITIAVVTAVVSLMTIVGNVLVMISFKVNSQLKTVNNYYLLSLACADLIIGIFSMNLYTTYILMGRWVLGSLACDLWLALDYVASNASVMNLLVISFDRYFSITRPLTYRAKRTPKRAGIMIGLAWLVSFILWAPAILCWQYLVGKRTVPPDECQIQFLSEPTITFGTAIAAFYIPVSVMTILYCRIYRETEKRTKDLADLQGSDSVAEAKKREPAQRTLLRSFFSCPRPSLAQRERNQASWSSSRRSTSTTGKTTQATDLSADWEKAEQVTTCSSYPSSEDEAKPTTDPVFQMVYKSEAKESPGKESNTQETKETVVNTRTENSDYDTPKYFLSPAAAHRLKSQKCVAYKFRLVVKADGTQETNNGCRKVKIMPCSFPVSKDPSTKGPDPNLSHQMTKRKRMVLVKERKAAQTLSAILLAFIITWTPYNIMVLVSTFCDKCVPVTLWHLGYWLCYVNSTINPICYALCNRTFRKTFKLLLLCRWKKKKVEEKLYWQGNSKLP

[8] = target: T4, Muscarinic acetylcholine receptor M4 (Homo sapiens, UniProt P08173); test: Activity at human muscarinic acetylcholine receptor subtype 4 expressed in CHO cells co-transfected with chimeric Gqi5 by calcium mobilization assay; type: functional, cell-based; in short: as §1
T4 sequence (P08173 whole entry): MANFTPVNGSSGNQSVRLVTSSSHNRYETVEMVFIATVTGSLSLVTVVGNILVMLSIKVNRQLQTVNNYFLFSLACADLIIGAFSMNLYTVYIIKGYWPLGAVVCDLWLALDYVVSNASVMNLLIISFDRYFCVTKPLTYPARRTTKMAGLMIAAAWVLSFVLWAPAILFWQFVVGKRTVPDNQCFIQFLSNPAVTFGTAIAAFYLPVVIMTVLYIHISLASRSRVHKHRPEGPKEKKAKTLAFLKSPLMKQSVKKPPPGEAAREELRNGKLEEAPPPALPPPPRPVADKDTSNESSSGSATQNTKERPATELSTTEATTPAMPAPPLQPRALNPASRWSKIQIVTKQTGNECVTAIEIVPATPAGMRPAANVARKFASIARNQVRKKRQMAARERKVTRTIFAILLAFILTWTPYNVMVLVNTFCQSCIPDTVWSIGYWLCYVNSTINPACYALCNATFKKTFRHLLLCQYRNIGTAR

Cannabinoid receptor 1 (Homo sapiens), sequence (P21554 whole entry): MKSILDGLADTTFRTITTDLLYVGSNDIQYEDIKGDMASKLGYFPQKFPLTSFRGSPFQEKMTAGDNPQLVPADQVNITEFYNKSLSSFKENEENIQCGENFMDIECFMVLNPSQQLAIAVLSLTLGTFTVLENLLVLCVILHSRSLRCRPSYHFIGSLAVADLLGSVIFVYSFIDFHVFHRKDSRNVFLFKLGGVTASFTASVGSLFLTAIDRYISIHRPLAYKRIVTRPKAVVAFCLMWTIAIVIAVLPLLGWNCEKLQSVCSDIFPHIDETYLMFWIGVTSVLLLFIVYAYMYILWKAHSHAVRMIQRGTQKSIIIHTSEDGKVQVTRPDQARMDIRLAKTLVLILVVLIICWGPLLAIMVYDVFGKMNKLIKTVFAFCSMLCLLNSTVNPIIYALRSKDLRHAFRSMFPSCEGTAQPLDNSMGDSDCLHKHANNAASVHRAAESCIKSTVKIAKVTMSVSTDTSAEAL
Muscarinic acetylcholine receptor M3, sequence (P20309 whole entry, looked up): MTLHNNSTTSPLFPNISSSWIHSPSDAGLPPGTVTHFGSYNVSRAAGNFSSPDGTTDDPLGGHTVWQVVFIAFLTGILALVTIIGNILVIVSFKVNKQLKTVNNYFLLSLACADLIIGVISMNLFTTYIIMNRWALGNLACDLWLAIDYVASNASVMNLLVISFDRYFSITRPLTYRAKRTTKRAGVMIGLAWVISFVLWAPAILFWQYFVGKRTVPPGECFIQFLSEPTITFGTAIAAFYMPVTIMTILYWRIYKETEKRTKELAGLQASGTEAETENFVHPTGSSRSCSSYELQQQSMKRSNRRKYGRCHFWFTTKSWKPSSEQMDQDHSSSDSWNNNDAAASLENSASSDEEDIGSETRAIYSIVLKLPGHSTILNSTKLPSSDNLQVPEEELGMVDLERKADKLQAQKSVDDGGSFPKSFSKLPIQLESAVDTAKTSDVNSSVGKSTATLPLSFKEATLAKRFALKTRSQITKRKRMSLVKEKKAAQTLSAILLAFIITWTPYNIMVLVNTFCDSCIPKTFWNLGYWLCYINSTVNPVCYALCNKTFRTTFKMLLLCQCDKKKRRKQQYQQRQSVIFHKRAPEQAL

CCN(Cc1ccccc1C(F)(F)F)C(=O)C1CCN(S(=O)(=O)c2ccc3[nH]ncc3c2)CC1
Ratio EC50 [1]: > 10
Fu [2]: 0.011
%max [3]: 52%
%max [4]: 96%
inhibition [5]: 50%
%max [6]: 67%
EC50 [7]: 610 nM
EC50 [8]: > 30000 nM
